Measurements: ChEMBL document CHEMBL1157144, “Novel 16-membered macrolides modified at C-12 and C-13 positions of midecamycin A1 and miokamycin. Part 1: Synthesis and evaluation of 12,13-carbamate and 12-arylalkylamino-13-hydroxy analogues” (2008)
Values after ≈ are worked out from the molar mass of the structure shown.

Columns and labels:
Assay type in all cases: functional
[1] = system: Staphylococcus aureus; assay: Antibacterial activity against standard Staphylococcus aureus after 20 hrs by agar dilution method
Procedure, shortened: (§1)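 Agar dilution MIC. The inoculum came from a seed culture in Sensitivity test broth. A 5 µl portion of a cell suspension of about 10^6 CFU/ml was inoculated onto Sensitivity disk agar supplemented with 5% horse blood. Plates were incubated at 37 °C for 20 h, then MIC was read.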

[2] = system: Staphylococcus aureus; assay: Antibacterial activity against susceptible Staphylococcus aureus after 20 hrs by agar dilution method; procedure, shortened: as §1
[3] = system: Staphylococcus aureus; assay: Antibacterial activity against ermA-constitutive resistant Staphylococcus aureus after 20 hrs by agar dilution method; procedure, shortened: as §1
[4] = system: Staphylococcus aureus; assay: Antibacterial activity against ermB-inducible resistant Staphylococcus aureus after 20 hrs by agar dilution method; procedure, shortened: as §1
[5] = system: Staphylococcus aureus; assay: Antibacterial activity against ermC-inducible resistant Staphylococcus aureus after 20 hrs by agar dilution method; procedure, shortened: as §1
[6] = system: Streptococcus pneumoniae; assay: Antibacterial activity against susceptible Streptococcus pneumoniae after 20 hrs by agar dilution method
Procedure, shortened: (§2)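 MIC by agar dilution. Strains grown on blood agar plates for seed culture. About 5 µl of a suspension of roughly 10^6 CFU/ml spotted onto Sensitivity disk agar with 5% horse blood. Plates incubated at 37 °C for 20 h, then MIC read.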

[7] = system: Streptococcus pneumoniae; assay: Antibacterial activity against ermB-constitutive resistant Streptococcus pneumoniae after 20 hrs by agar dilution method
Procedure, shortened: (§3)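 Agar dilution MIC. Streptococcal strains were pre-cultured on blood agar plates. A 5 µl portion of a cell suspension of about 10^6 CFU/ml was inoculated onto Sensitivity disk agar supplemented with 5% horse blood. Plates were incubated at 37 °C for 20 h, then MIC was read.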

[8] = system: Streptococcus pneumoniae; assay: Antibacterial activity against ermB-inducible resistant Streptococcus pneumoniae after 20 hrs by agar dilution method; procedure, shortened: as §3
[9] = system: Streptococcus pneumoniae; assay: Antibacterial activity against mefE efflux-resistant Streptococcus pneumoniae after 20 hrs by agar dilution method; procedure, shortened: as §3
[10] = system: Streptococcus pyogenes; assay: Antibacterial activity against ermB-constitutive resistant Streptococcus pyogenes after 20 hrs by agar dilution method; procedure, shortened: as §3
[11] = system: Streptococcus pyogenes; assay: Antibacterial activity against mefE efflux-resistant Streptococcus pyogenes after 20 hrs by agar dilution method; procedure, shortened: as §3
[12] = system: Moraxella catarrhalis; assay: Antibacterial activity against standard Moraxella catarrhalis after 20 hrs by agar dilution method; procedure, shortened: as §2
[13] = system: Haemophilus influenzae; assay: Antibacterial activity against standard Haemophilus influenzae after 20 hrs by agar dilution method; procedure, shortened: as §2
[14] = system: Haemophilus influenzae; assay: Antibacterial activity against susceptible Haemophilus influenzae after 20 hrs by agar dilution method; procedure, shortened: as §2

SMILES	MIC [1]	MIC [2]	MIC [3]	MIC [4]	MIC [5]	MIC [6]	MIC [7]	MIC [8]	MIC [9]	MIC [10]	MIC [11]	MIC [12]	MIC [13]	MIC [14]
CCC(=O)O[C@@H]1CC(=O)O[C@H](C)C[C@H](O)[C@H](N(C)CCCc2ccncc2)/C=C/[C@H](OC(C)=O)[C@H](C)C[C@H](CC=O)[C@H](O[C@@H]2O[C@H](C)[C@@H](O[C@H]3C[C@@](C)(O)[C@@H](OC(=O)CC)[C@H](C)O3)[C@H](N(C)C)[C@H]2O)[C@H]1OC	0.2 µg/mL (≈ 0.196 µM)	0.2 µg/mL (≈ 0.196 µM)	> 100 µg/mL	0.2 µg/mL (≈ 0.196 µM)	0.39 µg/mL (≈ 0.382 µM)	0.05 µg/mL (≈ 0.0489 µM)	> 100 µg/mL	> 100 µg/mL	0.1 µg/mL (≈ 0.0978 µM)	> 100 µg/mL	0.1 µg/mL (≈ 0.0978 µM)	0.78 µg/mL (≈ 0.763 µM)	1.56 µg/mL (≈ 1.53 µM)	12.5 µg/mL (≈ 12.2 µM)
CCC(=O)O[C@@H]1CC(=O)O[C@H](C)C[C@H](O)[C@H](N(C)CCc2ccccc2)/C=C/[C@H](OC(C)=O)[C@H](C)C[C@H](CC=O)[C@H](O[C@@H]2O[C@H](C)[C@@H](O[C@H]3C[C@@](C)(O)[C@@H](OC(=O)CC)[C@H](C)O3)[C@H](N(C)C)[C@H]2O)[C@H]1OC	0.39 µg/mL (≈ 0.387 µM)	0.39 µg/mL (≈ 0.387 µM)	> 100 µg/mL	0.78 µg/mL (≈ 0.774 µM)	0.39 µg/mL (≈ 0.387 µM)	0.1 µg/mL (≈ 0.0993 µM)	> 100 µg/mL	25 µg/mL (≈ 24.8 µM)	0.1 µg/mL (≈ 0.0993 µM)	> 100 µg/mL	0.2 µg/mL (≈ 0.199 µM)	0.39 µg/mL (≈ 0.387 µM)	1.56 µg/mL (≈ 1.55 µM)	25 µg/mL (≈ 24.8 µM)
CCC(=O)O[C@@H]1CC(=O)O[C@H](C)C[C@H](O)[C@H](N(C)CCCCCc2ccccc2)/C=C/[C@H](OC(C)=O)[C@H](C)C[C@H](CC=O)[C@H](O[C@@H]2O[C@H](C)[C@@H](O[C@H]3C[C@@](C)(O)[C@@H](OC(=O)CC)[C@H](C)O3)[C@H](N(C)C)[C@H]2O)[C@H]1OC	0.39 µg/mL (≈ 0.372 µM)	0.39 µg/mL (≈ 0.372 µM)	> 100 µg/mL	0.78 µg/mL (≈ 0.743 µM)	0.39 µg/mL (≈ 0.372 µM)	0.1 µg/mL (≈ 0.0953 µM)	100 µg/mL (≈ 95.3 µM)	12.5 µg/mL (≈ 11.9 µM)	0.2 µg/mL (≈ 0.191 µM)	25 µg/mL (≈ 23.8 µM)	0.2 µg/mL (≈ 0.191 µM)	0.39 µg/mL (≈ 0.372 µM)	3.13 µg/mL (≈ 2.98 µM)	25 µg/mL (≈ 23.8 µM)
CCC(=O)O[C@@H]1CC(=O)O[C@H](C)C[C@@H]2OC(=O)N(CCCc3ccccc3)[C@@H]2/C=C/[C@H](OC(C)=O)[C@H](C)C[C@H](CC=O)[C@H](O[C@@H]2O[C@H](C)[C@@H](O[C@H]3C[C@@](C)(O)[C@@H](OC(=O)CC)[C@H](C)O3)[C@H](N(C)C)[C@H]2O)[C@H]1OC	0.78 µg/mL (≈ 0.755 µM)	0.78 µg/mL (≈ 0.755 µM)	> 100 µg/mL	1.56 µg/mL (≈ 1.51 µM)	0.78 µg/mL (≈ 0.755 µM)	0.2 µg/mL (≈ 0.194 µM)	> 100 µg/mL	> 100 µg/mL	0.2 µg/mL (≈ 0.194 µM)	> 100 µg/mL	0.2 µg/mL (≈ 0.194 µM)	1.56 µg/mL (≈ 1.51 µM)	6.25 µg/mL (≈ 6.05 µM)	100 µg/mL (≈ 96.8 µM)
CCC(=O)O[C@@H]1CC(=O)O[C@H](C)C[C@H](O)[C@H](N(C)CCCc2ccccc2)/C=C/[C@H](OC(C)=O)[C@H](C)C[C@H](CC=O)[C@H](O[C@@H]2O[C@H](C)[C@@H](O[C@H]3C[C@@](C)(O)[C@@H](OC(=O)CC)[C@H](C)O3)[C@H](N(C)C)[C@H]2O)[C@H]1OC	0.2 µg/mL (≈ 0.196 µM)	0.2 µg/mL (≈ 0.196 µM)	> 100 µg/mL	0.2 µg/mL (≈ 0.196 µM)	0.2 µg/mL (≈ 0.196 µM)	0.05 µg/mL (≈ 0.049 µM)	> 100 µg/mL	12.5 µg/mL (≈ 12.2 µM)	0.1 µg/mL (≈ 0.0979 µM)	100 µg/mL (≈ 97.9 µM)	0.1 µg/mL (≈ 0.0979 µM)	0.39 µg/mL (≈ 0.382 µM)	1.56 µg/mL (≈ 1.53 µM)	25 µg/mL (≈ 24.5 µM)
CCC(=O)O[C@@H]1CC(=O)O[C@H](C)C[C@@H]2OC(=O)N[C@@H]2/C=C/[C@H](OC(C)=O)[C@H](C)C[C@H](CC=O)[C@H](O[C@@H]2O[C@H](C)[C@@H](O[C@H]3C[C@@](C)(O)[C@@H](OC(=O)CC)[C@H](C)O3)[C@H](N(C)C)[C@H]2O)[C@H]1OC	0.39 µg/mL (≈ 0.426 µM)	0.39 µg/mL (≈ 0.426 µM)	> 100 µg/mL	0.39 µg/mL (≈ 0.426 µM)	0.78 µg/mL (≈ 0.852 µM)	0.2 µg/mL (≈ 0.219 µM)	> 100 µg/mL	> 100 µg/mL	0.2 µg/mL (≈ 0.219 µM)	> 100 µg/mL	0.2 µg/mL (≈ 0.219 µM)	0.39 µg/mL (≈ 0.426 µM)	0.78 µg/mL (≈ 0.852 µM)	6.25 µg/mL (≈ 6.83 µM)
